Measurements: ChEMBL document CHEMBL3351994, “Synthesis and biological evaluation of novel millepachine derivatives as a new class of tubulin polymerization inhibitors” (J Med Chem, 2014)

How the values were obtained:
K562 = test: Antiproliferative activity against human K562 cells assessed as inhibition of cell proliferation after 48 hrs by MTT assay; format: functional, cell-based; conditions: K562, 48 h
Summary of the method: (§1)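 Cells grown at 37 °C in humidified 5% CO2. K562, C26 and HCT lines in RPMI-1640; other lines in DMEM; both media with 10% FBS, penicillin and streptomycin. 1000 cells/well seeded, incubated overnight, then compound at various doses for 48 h. MTT added for 4 h, formazan dissolved in DMSO, absorbance read at 590 nm. IC50 from dose–response curves, mean ± SEM of at least three independent experiments.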

HepG2 = test: Antiproliferative activity against human HepG2 cells assessed as inhibition of cell proliferation after 48 hrs by MTT assay; format: functional, cell-based; summary of the method: as §1
A-375 = test: Antiproliferative activity against human A375 cells assessed as inhibition of cell proliferation after 48 hrs by MTT assay; format: functional, cell-based; conditions: A-375, 48 h; summary of the method: as §1
[1] = Solubility in PBS solution by nephelometry; format: physicochemical
Summary of the method: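 Maximum soluble concentration in PBS, determined by nephelometry.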

IC50 (K562)	IC50 (HepG2; Homo sapiens, HepG2, 48 h)	IC50 (A-375)	SMILES	IC50 (HepG2; hepg2)	solubility kinetic [1]
> 2 µM	> 2 µM	2 µM	COc1ccc(/C=C/C(=O)c2ccc(OC)c3c2OC(C)(C)C=C3)cc1NS(=O)(=O)Cc1ccccc1		
1.86 µM	0.97 µM	0.79 µM	COc1ccc(/C=C/C(=O)c2ccc(OC)c3c2OC(C)(C)C=C3)cc1NCc1ccccc1		
> 2 µM	> 2 µM	> 2 µM	COc1ccc(/C=C/C(=O)c2ccc(OC)c3c2OC(C)(C)C=C3)cc1NS(=O)(=O)c1ccc(C)cc1		
0.8 µM	0.91 µM	0.92 µM	CCC(=O)Nc1cc(/C=C/C(=O)c2ccc(OC)c3c2OC(C)(C)C=C3)ccc1OC		
			COc1ccc(/C=C/C(=O)c2ccc(OC)c3c2OC(C)(C)C=C3)cc1N.O=C(O)/C=C\C(=O)O	0.012 µM	47 µg/mL
1.77 µM	2 µM	1.8 µM	COc1ccc(/C=C/C(=O)c2ccc(OC)c3c2OC(C)(C)C=C3)cc1NS(C)(=O)=O		
0.7 µM	0.57 µM	0.43 µM	COc1ccc(/C=C/C(=O)c2ccc(OC)c3c2OC(C)(C)C=C3)cc1NC(C)=O		
> 2 µM	> 2 µM	> 2 µM	COc1ccc(/C=C/C(=O)c2ccc(OC)c3c2OC(C)(C)C=C3)cc1NC(=O)Cc1cccc(C(F)(F)F)c1		
> 2 µM	> 2 µM	> 2 µM	COc1ccc(/C=C/C(=O)c2ccc(OC)c3c2OC(C)(C)C=C3)cc1NCCN1CCOCC1		
0.114 µM	> 2 µM	> 2 µM	COc1ccc(/C=C/C(=O)c2ccc(OC)c3c2OC(C)(C)C=C3)cc1N(Cc1ccccc1)Cc1ccccc1		
0.89 µM	0.28 µM	0.7 µM	COc1ccc(/C=C/C(=O)c2ccc(OC)c3c2OC(C)(C)C=C3)cc1NC(=O)CN		
1.58 µM	1.96 µM	1.87 µM	COc1ccc(/C=C/C(=O)c2ccc(OC)c3c2OC(C)(C)C=C3)cc1NS(=O)(=O)C1CC1		
> 2 µM	> 2 µM	> 2 µM	CNc1cc(/C=C/C(=O)c2ccc(OC)c3c2OC(C)(C)C=C3)ccc1OC		
1.16 µM	1.3 µM	1.59 µM	CCCCC(=O)Nc1cc(/C=C/C(=O)c2ccc(OC)c3c2OC(C)(C)C=C3)ccc1OC		
> 2 µM	> 2 µM	> 2 µM	CCN(CC)c1cc(/C=C/C(=O)c2ccc(OC)c3c2OC(C)(C)C=C3)ccc1OC		
1.12 µM	0.84 µM	1.12 µM	C=CC(=O)Nc1cc(/C=C/C(=O)c2ccc(OC)c3c2OC(C)(C)C=C3)ccc1OC		
1.54 µM	1.64 µM	1.99 µM	COc1ccc(/C=C/C(=O)c2ccc(OC)c3c2OC(C)(C)C=C3)cc1NC(N)=O		
1.5 µM	> 2 µM	> 2 µM	COc1ccc(/C=C/C(=O)c2ccc(OC)c3c2OC(C)(C)C=C3)cc1N(CC=C(C)C)CC=C(C)C		
1.58 µM	1.64 µM	1.6 µM	C#CCNc1cc(/C=C/C(=O)c2ccc(OC)c3c2OC(C)(C)C=C3)ccc1OC		
			COc1ccc(/C=C/C(=O)c2ccc(OC)c3c2OC(C)(C)C=C3)cc1N.CS(=O)(=O)O	0.01 µM	50 µg/mL
0.57 µM	0.83 µM	0.53 µM	COc1ccc(/C=C/C(=O)c2ccc(OC)c3c2OC(C)(C)C=C3)cc1NC(=O)C(C)C		
0.22 µM	0.11 µM	0.36 µM	COc1ccc(/C=C/C(=O)c2ccc(OC)c3c2OC(C)(C)C=C3)cc1NC(=O)[C@@H](C)N		

SMILES	IC50 (K562)	IC50 (HepG2; Homo sapiens, HepG2, 48 h)	IC50 (A-375)	IC50 (HepG2; hepg2)	solubility kinetic [1]
COc1ccc(/C=C/C(=O)c2ccc(OC)c3c2OC(C)(C)C=C3)cc1N.O=C(O)C(O)C(O)C(=O)O		0.011 µM			52 µg/mL
